Laboratory results reported in ChEMBL document CHEMBL5335797, “Design, Synthesis, and Evaluation of New 1H-Benzo[d]imidazole Based PqsR Inhibitors as Adjuvant Therapy for Pseudomonas aeruginosa Infections” (J Med Chem, 2024).
Calls of active or inactive are those of the source. No cut-off for these calls is given here.

What was measured:
[1] = molecular target: T1, Transcriptional regulator MvfR (Pseudomonas aeruginosa PA14) (UniProt A0A072ZLE6); experiment: Antagonist activity at PqsR in wild-type Pseudomonas aeruginosa PAO1-L assessed as inhibition of pyocyanin level at 3 times IC50 incubated for 16 hrs by absorbance based assay relative to control; details: filed as antagonist
T1 sequence (whole entry): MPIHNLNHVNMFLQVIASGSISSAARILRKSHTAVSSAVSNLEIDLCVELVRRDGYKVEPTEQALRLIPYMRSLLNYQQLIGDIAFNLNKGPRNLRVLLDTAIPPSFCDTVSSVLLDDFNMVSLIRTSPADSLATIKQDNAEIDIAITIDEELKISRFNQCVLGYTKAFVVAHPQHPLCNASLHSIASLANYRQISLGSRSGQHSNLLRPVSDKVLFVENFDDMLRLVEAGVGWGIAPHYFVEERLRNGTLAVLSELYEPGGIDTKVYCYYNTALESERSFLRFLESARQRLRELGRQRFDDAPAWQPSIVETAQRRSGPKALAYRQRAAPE

[2] = Inhibition of Pseudomonas aeruginosa pqsA-lux complex expressed in Pseudomonas aeruginosa PA14 by bioluminescent reporter assay
Outline: (§1)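 Reporter strains PAO1-L and PA14 carrying chromosomal mCTX::PpqsA-lux, grown in LB at 37 °C. Inhibition read as reduced luminescence. Single-point screen at 10 μM from 10 mM DMSO stock; dose–response curves in both strains; mean ± SD, n = 2.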

[3] = Inhibition of Pseudomonas aeruginosa pqsA-lux complex expressed in Pseudomonas aeruginosa PAO1-L by bioluminescent reporter assay; outline: as §1
Pseudomonas aeruginosa [4] = experiment: Inhibition of Pseudomonas aeruginosa pqsA-lux complex expressed in Pseudomonas aeruginosa PAO1-L at 10 uM by bioluminescent reporter assay; outline: as §1
Pseudomonas aeruginosa [5] = experiment: Inhibition of Pseudomonas aeruginosa pqsA-lux complex expressed in Pseudomonas aeruginosa PA14 at 10 uM by bioluminescent reporter assay; outline: as §1
A549 = experiment: Cytotoxicity against human A549 cells assessed as cell viability upto 100 uM incubated for 24 hrs by resazurin reduction assay; format: toxicity, cell-based; details: a549, 24 h
Outline: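 A549 cells in DMEM with 10% FBS and 1% PSN, seeded at 1 × 10^4 cells/well. Compound at 1, 50 and 100 μM in sextuplicate, 24 h at 37 °C and 5% CO2. Vehicle control 1% DMSO; positive control 100 μM K2Cr2O7. Alamar blue added for 4–6 h, fluorescence read at ex 510/em 590 nm, normalized to DMSO.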

Compound | inhibition [1] | IC50 [2] | also measured
N#CCc1ccc(OCC(O)CNc2nc3ccc(Cl)cc3n2C2CCC2)cc1 (stereo not given) | > 50% | – | –
CN(C)CCn1c(NCC(O)COc2ccc(CC#N)cc2)nc2ccc(Cl)cc21 (stereo not given) | – | Not Active | IC50 [3]: Not Active
Cn1c(SCC(O)COc2ccc(CC#N)cc2)nc2ccc(Cl)cc21 (stereo not given) | – | – | inhibition (Pseudomonas aeruginosa [4]): inactive; inhibition (Pseudomonas aeruginosa [5]): inactive
Cn1c(NCC(O)COc2ccc(CC#N)cc2)nc2ccc(C(F)(F)F)cc21 (stereo not given) | – | Not Active | IC50 ([3]; read-out: IC50): 1500 nM
N#CCc1ccc(OCC(O)CNc2nc3ccc(Cl)cc3n2CCO)cc1 (stereo not given) | > 50% | – | –
COCCn1c(NCC(O)COc2ccc(CC#N)cc2)nc2ccc(Cl)cc21 (stereo not given) | > 50% | – | –

Continued, in another order:

inhibition [1] | IC50 [2] | Compound | also measured
> 50% | – | Cn1c(NCC(O)COc2ccc(CC#N)cc2)nc2ccc(Cl)cc21 (stereo not given) | –
– | Not Active | CC(C)n1c(NCC(N)COc2ccc(CC#N)cc2)nc2ccc(Cl)cc21 (stereo not given) | –
> 50% | – | CC(C)n1c(NCC(O)COc2ccc(CC#N)cc2F)nc2ccc(Cl)cc21 (stereo not given) | Activity (A549): Non-Toxic
– | Not Active | Cn1c(NCC(O)COc2ccc(CC#N)cc2)nc2cc(Cl)ccc21 (stereo not given) | IC50 [3]: Not Active
